In ChEMBL document CHEMBL3994628, “Coumarin derivatives as potential antitumor agents: Growth inhibition, apoptosis induction and multidrug resistance reverting activity” (Eur J Med Chem, 2017):
Active and inactive are the calls of the source. The rule behind the calls is not given here.

Columns and labels:
[1] = Growth inhibition of human LoVo/DX cells after 24 hrs by MTT assay; format: functional, cell-based
Outline: (§1)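 Cells were plated at 2x10^4 cells/cm2 and grown in RPMI 1640 with 10% FBS and 2 mM glutamine at 37 °C. They were exposed for 24 h to 0.01-100 µM, diluted from a 10 mmol/L DMSO stock, in triplicate. MTT was then added at 0.2 mg/mL in PBS for 4 h and the formazan dissolved in DMSO. A540 was read and IC50 taken from the dose-response curve, mean ± SD. The ratio compares the IC50s of the two lines.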

LoVo [2] = test: Growth inhibition of human LoVo cells after 24 hrs by MTT assay; format: functional, cell-based; outline: as §1
Homo sapiens [3] = species on record: Homo sapiens; test: Inhibition of P-gp in human LoVo/DX cells assessed as reduction in Rhodamine123 efflux at 2.5 uM preincubated for 15 mins followed by Rhodamine123 addition measured after 1 hr by flow cytometry; format: cell-based
Outline: (§2)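 LoVo/Dx cells at 3x10^5 cells/mL in serum-free, phenol red-free medium were preincubated at room temperature for 15 min at 2.5 or 10 µM. Rhodamine 123 was then added at 2 µM for 1 h at 37 °C in the dark. After a PBS wash, fluorescence was read by flow cytometry at 488 nm excitation and 530 nm emission. Mean control fluorescence was subtracted. Verapamil served as positive control. Data are mean ± SD of ≥3 experiments.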

LoVo [4] = test: Induction of apoptosis in human LoVo cells assessed as caspase-activation using DEVD as substrate at cytotoxic concentration after 24 hrs by fluorimetric assay relative to control; format: functional
Outline: (§3)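 After 24 h exposure at cytotoxic concentration, DEVD-hydrolysing caspase activity was measured fluorimetrically in cell extracts. Values are given as percentage increase over untreated control, set at 100%. Data are mean ± SD of at least three independent experiments.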

LoVo [5] = test: Cytotoxic activity against human LoVo cells after 24 hrs by phase contrast microscopic method; format: functional, cell-based
Outline: (§4)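 LoVo or LoVo/Dx cells were plated at 2x10^4 cells/cm2 in RPMI 1640 with 10% FBS and exposed for 24 h. Phase contrast microscopy was used to judge growth delay without cell death (cytostatic) or cell death, shown as floating cells (cytotoxic).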

LoVo/DX [6] = test: Cell cycle arrest in human LoVo/DX cells assessed as accumulation at S phase after 24 hrs by propidium iodide staining based flow cytometry; format: functional
LoVo/DX [7] = test: Cytostatic activity against human LoVo/DX cells by phase contrast microscopic method; format: functional, cell-based; outline: as §4
LoVo [8] = test: Cell cycle arrest in human LoVo cells assessed as accumulation at G2/M phase after 24 hrs by propidium iodide staining based flow cytometry; format: functional
Homo sapiens [9] = species on record: Homo sapiens; test: Substrate activity at P-gp in human LoVo/DX cells assessed as ATP consumption at 10 uM after 2 hrs by ATPlite assay; format: cell-based
LoVo [10] = test: Cell cycle arrest in human LoVo cells assessed as accumulation at G0/G1 phase after 24 hrs by propidium iodide staining based flow cytometry; format: functional
LoVo [11] = test: Cytostatic activity against human LoVo cells by phase contrast microscopic method; format: functional, cell-based; outline: as §4
LoVo/DX [12] = test: Induction of apoptosis in human LoVo/DX cells assessed as caspase-activation using DEVD as substrate at cytotoxic concentration after 24 hrs by fluorimetric assay; format: functional, cell-based; outline: as §3
Homo sapiens [13] = species on record: Homo sapiens; test: Inhibition of P-gp in human LoVo/DX cells assessed as reduction in Rhodamine123 efflux at 10 uM preincubated for 15 mins followed by Rhodamine123 addition measured after 1 hr by flow cytometry; format: cell-based; outline: as §2
LoVo/DX [14] = test: Cytotoxic activity against human LoVo/DX cells after 24 hrs by phase contrast microscopic method; format: functional, cell-based; outline: as §4
[15] = Selectivity ratio of IC50 for human LoVo/DX cells to IC50 for human LoVo cells; format: functional; outline: as §1
LoVo/DX [16] = test: Cell cycle arrest in human LoVo/DX cells assessed as accumulation at G0/G1 phase after 24 hrs by propidium iodide staining based flow cytometry; format: functional
Homo sapiens [17] = species on record: Homo sapiens; test: Inhibition of P-gp in human LoVo/DX cells assessed as reduction in Rhodamine123 efflux at 2.5 to 10 uM preincubated for 15 mins followed by Rhodamine123 addition measured after 1 hr by flow cytometry relative to verapamil; format: cell-based; outline: as §2
LoVo [18] = test: Cell cycle arrest in human LoVo cells assessed as accumulation at G2/M phase at 3.5 to 7 uM after 24 hrs by propidium iodide staining based flow cytometry; format: functional
[19] = Selectivity ratio of IC50 for human LoVo cells to IC50 for human LoVo/DX cells; format: functional; outline: as §1
[20] = Induction of apoptosis in human LoVo/DX cells assessed as caspase-activation using DEVD as substrate at cytotoxic concentration after 24 hrs by fluorimetric assay relative to sensitive LoVo cells; format: functional
LoVo/DX [21] = test: Cell cycle arrest in human LoVo/DX cells assessed as accumulation at G0/G1 phase at 1.8 uM after 24 hrs by propidium iodide staining based flow cytometry; format: functional
LoVo/DX [22] = test: Cell cycle arrest in human LoVo/DX cells assessed as accumulation at G2/M phase at 3.6 uM after 24 hrs by propidium iodide staining based flow cytometry; format: functional

| Structure (SMILES) | IC50 (LoVo [2]) | IC50 [1] | P-gp inhibition (active/not active) (Homo sapiens [3]) | Activity (Homo sapiens [9]) | P-gp inhibition (active/not active) (Homo sapiens [13]) | further results |
| --- | --- | --- | --- | --- | --- | --- |
| C#C/C(C)=C/COc1ccc2ccc(=O)oc2c1 | 48 µM | 71.5 µM | inactive |  |  |  |
| C/C(C#CCN1CCCCC1)=C\COc1ccc2ccc(=O)oc2c1 | 62 µM | 33 µM | Active |  |  |  |
| C/C(C#CCN1CCN(Cc2ccccc2)CC1)=C\COc1ccc2ccc(=O)oc2c1 | 67.6 µM | 19.6 µM | Active |  |  |  |
| COc1ccc(CCN(C)CCCC(C#N)(c2ccc(OC)c(OC)c2)C(C)C)cc1OC (stereo not given) |  |  |  | Active |  |  |

More lines, main results first:

| IC50 (LoVo [2]) | Structure (SMILES) | IC50 [1] | P-gp inhibition (active/not active) (Homo sapiens [3]) | Activity (Homo sapiens [9]) | P-gp inhibition (active/not active) (Homo sapiens [13]) | further results |
| --- | --- | --- | --- | --- | --- | --- |
| 2.5 µM | C/C(C#CCN1CCC(n2c(=O)[nH]c3ccccc32)CC1)=C\COc1ccc2ccc(=O)oc2c1 | 5 µM | Active | Active | Active | Activity (LoVo [4]): 19%; Activity (LoVo [5]): Active; Activity (LoVo/DX [6]): Dose-dependent effect; Activity (LoVo/DX [7]): Active; Activity (LoVo [8]): Dose-dependent effect; Activity (LoVo [10]): Dose-dependent effect; Activity (LoVo [11]): Active; Activity (LoVo/DX [12]): Active; Activity (LoVo/DX [14]): Active; Ratio IC50 [15]: 2 |
| 30 µM | CC(C)=CCOc1ccc2ccc(=O)oc2c1 [7-PRENYLOXYCOUMARIN] | 50.3 µM | Active |  |  |  |
| 41 µM | C/C(C#CCN1CCN(c2ccccc2)CC1)=C\COc1ccc2ccc(=O)oc2c1 | 12 µM | Active |  |  |  |
| 10.7 µM | COc1cc2c(cc1OC)CN(CC#C/C(C)=C/COc1ccc3ccc(=O)oc3c1)CC2 | 10.6 µM | Active | inactive | Active | Activity (LoVo [4]): 39%; Activity (LoVo [5]): Active; Activity (LoVo/DX [7]): Active; Activity (LoVo [10]): Dose-dependent effect; Activity (LoVo [11]): Active; Activity (LoVo/DX [12]): Active; Activity (LoVo/DX [14]): Active; Activity (LoVo/DX [16]): Dose-dependent effect |
| 47 µM | C/C(C#CCN1CCN(C(c2ccc(F)cc2)c2ccc(F)cc2)CC1)=C\COc1ccc2ccc(=O)oc2c1 | 60 µM | Active | Active | Active |  |
| 40 µM | COc1ccc(CCN(C)CC#C/C(C)=C/COc2ccc3ccc(=O)oc3c2)cc1OC | 15.4 µM | Active | inactive | Active | fold change (FC) (Homo sapiens [17]): 10 |
| 3.5 µM | C/C(C#CCN1CCN(C2c3ccccc3-c3ccccc32)CC1)=C\COc1ccc2ccc(=O)oc2c1 | 1.8 µM | Active | Active | inactive | Activity (LoVo [4]): 72%; Activity (LoVo [5]): Active; Activity (LoVo [18]): Active; Activity (LoVo/DX [7]): Active; Ratio IC50 [19]: 2; fold change (FC) [20]: 3; Activity (LoVo [11]): Active; Activity (LoVo/DX [21]): Active; Activity (LoVo/DX [14]): Active; Activity (LoVo/DX [22]): Active |
